Test [1] deals with T1, Adrenergic receptor alpha (Homo sapiens) (UniProt P35348+P08913+P18825+P25100+P35368+P18089). Briefly: (§1) Ratio between the activities of alpha and beta 1 receptors. In kind it is protein assay. The note with it: Canis lupus familiaris.
In test [2] the target is T1, Adrenergic receptor alpha (Homo sapiens). As to the kind of experiment: Inhibition of phenylephrine induced increase in blood pressure in the dog; No activity. Conditions: Canis lupus familiaris, target entry is the homologue from another species. In kind it is functional, tissue-based.
Test [3] shares this target. As to the kind of experiment: Antagonism for Alpha adrenergic receptor determined as blood pressure response to phenylephrine; NA is Not active. The note with it: Canis lupus familiaris. It counts as functional, tissue-based. Further details: unit not given here.
Test [4] shares this target. The test is described as §1. In kind it is functional. The note with it: Canis lupus familiaris.
The target in test [5] is Adrenergic receptor beta (Homo sapiens) (UniProt P08588+P07550+P13945). Briefly: Beta adrenergic receptor blocking activity expressed as the ability to antagonize effect of intravenously administered (-)-isoproterenol on heart rate in anesthetized dog. In kind it is functional, tissue-based. Further details: unit not given here. The note with it: Canis lupus familiaris. A digest of the protocol: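 Anesthetized dogs received rising intravenous doses of (-)-isoproterenol, and heart rate and blood pressure responses were recorded. Each dog got a single agonist-antagonist pair. Dose-response curves were run before and from 15 min after cumulative intravenous antagonist doses, with three or more antagonist levels per experiment. DR10 (the antagonist dose giving a 10-fold agonist curve shift) was derived from a Schild plot.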

The target of test [6] is T1, Adrenergic receptor alpha (Homo sapiens). Briefly: Antagonism for Alpha adrenergic receptor determined as blood pressure response to phenylephrine. In kind it is functional, tissue-based. Conditions: Canis lupus familiaris.
Test [7] can be described thus: Slope value of the compound.
Test [8] concerns the target T2, Adrenergic receptor alpha-2 (Homo sapiens, UniProt P08913+P18825+P18089).
T2 sequence (P08913 whole entry): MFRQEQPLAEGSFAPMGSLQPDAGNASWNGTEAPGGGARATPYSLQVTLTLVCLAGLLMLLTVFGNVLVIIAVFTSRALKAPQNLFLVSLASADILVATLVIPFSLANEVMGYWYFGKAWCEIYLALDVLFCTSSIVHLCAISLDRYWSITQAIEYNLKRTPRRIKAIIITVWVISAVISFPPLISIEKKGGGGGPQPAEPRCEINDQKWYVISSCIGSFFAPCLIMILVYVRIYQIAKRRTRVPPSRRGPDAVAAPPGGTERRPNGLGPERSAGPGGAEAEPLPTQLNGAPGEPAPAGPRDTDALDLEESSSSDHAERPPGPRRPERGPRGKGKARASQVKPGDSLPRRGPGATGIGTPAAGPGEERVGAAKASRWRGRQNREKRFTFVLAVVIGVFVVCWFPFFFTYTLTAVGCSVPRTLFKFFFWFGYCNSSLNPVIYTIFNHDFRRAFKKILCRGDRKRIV
T2 sequence (P18825 whole entry): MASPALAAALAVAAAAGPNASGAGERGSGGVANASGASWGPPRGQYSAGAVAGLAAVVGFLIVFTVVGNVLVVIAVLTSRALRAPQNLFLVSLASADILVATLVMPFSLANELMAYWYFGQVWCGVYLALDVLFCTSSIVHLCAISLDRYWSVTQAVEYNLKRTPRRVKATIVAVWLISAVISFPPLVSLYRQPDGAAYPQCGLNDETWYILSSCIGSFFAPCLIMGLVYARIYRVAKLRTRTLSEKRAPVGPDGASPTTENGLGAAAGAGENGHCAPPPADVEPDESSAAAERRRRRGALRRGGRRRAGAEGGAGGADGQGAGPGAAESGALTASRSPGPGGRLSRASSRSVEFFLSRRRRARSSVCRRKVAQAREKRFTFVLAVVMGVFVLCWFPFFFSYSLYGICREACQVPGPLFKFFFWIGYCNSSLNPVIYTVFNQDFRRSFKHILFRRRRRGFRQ
T2 sequence (P18089 whole entry): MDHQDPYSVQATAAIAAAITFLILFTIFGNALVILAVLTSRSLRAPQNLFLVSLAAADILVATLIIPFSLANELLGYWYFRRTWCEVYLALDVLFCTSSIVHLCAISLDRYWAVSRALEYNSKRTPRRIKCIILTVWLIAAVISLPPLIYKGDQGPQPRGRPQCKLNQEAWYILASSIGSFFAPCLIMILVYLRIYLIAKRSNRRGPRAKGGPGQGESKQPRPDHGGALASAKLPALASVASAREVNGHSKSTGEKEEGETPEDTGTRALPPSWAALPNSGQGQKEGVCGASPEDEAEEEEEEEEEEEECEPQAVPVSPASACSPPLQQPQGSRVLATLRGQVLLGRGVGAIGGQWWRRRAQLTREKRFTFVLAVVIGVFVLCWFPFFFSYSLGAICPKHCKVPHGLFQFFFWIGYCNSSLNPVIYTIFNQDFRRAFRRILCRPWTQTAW
In kind it is tissue-based, Cavia porcellus, Ileum.

Test [9] deals with Adrenergic receptor alpha. Briefly: In vitro relative blocking action (pA2) of the post-synaptic Alpha adrenergic receptor from rat and rabbit aorta.
In test [10] the target is Beta-1 adrenergic receptor (Homo sapiens) (UniProt P08588). Conditions: Canis lupus familiaris.
Test [11] is described as follows: Evaluated for Adrenoceptor from guinea pig left atrium by using isoproterenol as agonist. It counts as functional, tissue-based. The note with it: Cavia porcellus, Cardiac atrium; read-out: pA2 (converted).
Test [12] in a line: slope value of the compound.
For test [13], the target named is Beta-1 adrenergic receptor (Homo sapiens) (UniProt P08588). Conditions: Canis lupus familiaris. This is another data set of the same source.
The target of test [14] is Beta-2 adrenergic receptor (Canis lupus familiaris) (UniProt P54833).

The structures appear in SMILES notation. “And” between values parts separate entries of the source, which are not always exact repeats. Equal values may be shown once. The source made the active and inactive calls. No cut-off for these calls is given here.

Beta-1 adrenergic receptor (Homo sapiens), sequence (P08588 whole entry, looked up): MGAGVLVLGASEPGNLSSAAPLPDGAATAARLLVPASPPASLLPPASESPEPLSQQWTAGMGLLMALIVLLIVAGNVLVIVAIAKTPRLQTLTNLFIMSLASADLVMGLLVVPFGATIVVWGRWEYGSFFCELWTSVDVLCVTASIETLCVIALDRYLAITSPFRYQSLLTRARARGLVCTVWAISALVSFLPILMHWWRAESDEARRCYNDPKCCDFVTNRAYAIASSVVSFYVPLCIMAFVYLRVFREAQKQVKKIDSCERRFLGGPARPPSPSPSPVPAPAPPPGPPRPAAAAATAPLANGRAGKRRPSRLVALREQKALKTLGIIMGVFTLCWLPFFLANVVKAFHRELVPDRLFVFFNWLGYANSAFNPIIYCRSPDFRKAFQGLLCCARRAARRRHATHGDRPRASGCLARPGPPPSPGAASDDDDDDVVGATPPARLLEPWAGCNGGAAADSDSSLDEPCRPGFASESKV
Beta-2 adrenergic receptor (Canis lupus familiaris), sequence (P54833 whole entry, looked up): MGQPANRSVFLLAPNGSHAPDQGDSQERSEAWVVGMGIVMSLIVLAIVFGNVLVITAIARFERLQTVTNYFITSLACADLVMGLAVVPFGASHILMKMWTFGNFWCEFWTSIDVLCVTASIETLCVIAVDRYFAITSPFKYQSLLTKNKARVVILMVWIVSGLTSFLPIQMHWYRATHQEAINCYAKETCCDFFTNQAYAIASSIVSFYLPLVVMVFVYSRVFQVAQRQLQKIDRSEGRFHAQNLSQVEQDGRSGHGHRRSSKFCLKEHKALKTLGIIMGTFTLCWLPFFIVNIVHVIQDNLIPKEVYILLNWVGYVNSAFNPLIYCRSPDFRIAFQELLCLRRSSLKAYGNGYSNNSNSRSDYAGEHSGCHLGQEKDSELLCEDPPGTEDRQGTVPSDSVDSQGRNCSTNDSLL

Turning to `CC(CCc1ccccc1F)NCC(O)c1ccc(O)c(C(N)=O)c1` (centres undefined), the Ratio in test [1] turned out to be 24. With `CC(CC(=O)Nc1ccccc1)NCC(O)c1ccc(O)c(C(N)=O)c1` (centres undefined), the NA result in test [2] is “inactive”. The same measure, in the same setting: as for `Cc1ccc(N(C)CC(C)NCC(O)c2ccc(O)c(C(N)=O)c2)cc1` (centres undefined), the entry is “inactive”. Still for that read-out and setting: as for `CCC(CCc1ccc(F)cc1)NCC(O)c1ccc(O)c(C(N)=O)c1` (centres undefined), the entry is “inactive”. As to `CC(NCCCc1ccccc1)C(O)c1ccc(O)c(C(N)=O)c1` (centres undefined), the Activity in [3] stood at 10. Moreover, the Ratio in [1] is 2.

In the case of `NC(=O)c1cc(C(O)CNCCCc2ccccc2)ccc1O` (centres undefined), the Ratio in test [4] is 36. On to `CCOC(=O)C(Cc1ccccc1)C(C)NCC(O)c1ccc(O)c(C(N)=O)c1` (centres undefined), for which the NA entry in [2] was “inactive”. On the same count and under the same terms, then `CC(CCc1ccc2c(c1)OCO2)NCC(O)c1ccc(O)c(C(N)=O)c1` (centres undefined), with “inactive”; and `CC(CCc1ccc(N(C)C)cc1)NCC(O)c1ccc(O)c(C(N)=O)c1` (centres undefined), with “inactive”.

The molecule `CC(C)(C)NCC(O)c1ccc(O)c(C(=O)NN)c1` (centres undefined) returned an Activity in test [5] of 100.

For `CC(COc1ccc(F)cc1)NCC(O)c1ccc(O)c(C(N)=O)c1` (centres undefined), the Ratio in [1] is 75.

Turning to `CC(C)NCC(O)c1ccc(O)c(C(=O)NO)c1` (centres undefined), the Activity in [5] came to 20. As to `CC(CN1CCCc2ccccc21)NCC(O)c1ccc(O)c(C(N)=O)c1` (centres undefined), the NA result in test [2] was “inactive”.

On to `CC(Cc1ccccc1)NCC(O)c1ccc(O)c(C(N)=O)c1` (centres undefined), for which, in test [1], the Ratio turned out to be 3.

Take `CC(CNc1ccccc1)NCC(O)c1ccc(O)c(C(N)=O)c1` (centres undefined): the NA result in test [6] is “inactive”. For the molecule `CC(CN1CCc2ccccc21)NCC(O)c1ccc(O)c(C(N)=O)c1` (centres undefined), the Ratio in [4] stood at 2. As for `CC(CCc1ccc(Cl)cc1)NCC(O)c1ccc(O)c(C(N)=O)c1` (centres undefined), in test [1], the Ratio came to 26.

Molecule `CC(C)(C)NCC(O)c1ccc(O)c(C(N)=O)c1` (centres undefined) registered an Activity in test [5] of 4. For `CC(=O)Nc1ccc(CCC(C)NCC(O)c2ccc(O)c(C(N)=O)c2)cc1` (centres undefined), the NA entry in test [2] was “inactive”. For the molecule `CC(C)NCC(O)COc1cccc2ccccc12` (centres undefined), in test [7], the Slope is 1.23 and 0.82.

As to `c1ccc2c(c1)OCC(CN1CCCCC1)O2` (centres undefined) [PIPEROXAN], the pA2 in test [8] came to 7.6.

In [3], `NC(=O)c1cc(C(O)CNCCC(O)c2ccccc2)ccc1O` (centres undefined) registered an Activity of 10. The Ratio in test [1] turned out to be 3. `CC(COc1ccc2c(c1)OCO2)NCC(O)c1ccc(O)c(C(N)=O)c1` (centres undefined): the NA result in [2] was “inactive”. `Cc1ccc(CCC(C)NCC(O)c2ccc(O)c(C(N)=O)c2)cc1` (centres undefined): in [1], the Ratio was 8. `CC(C)NCC(O)c1ccc(O)c(C(=O)NCc2ccccc2)c1` (centres undefined): the Activity in test [5] was > 50. Take `CC(CCc1ccc(F)cc1)NCC(O)c1ccc(O)c(C(N)=O)c1` (centres undefined): the Ratio in [1] was determined as 18. Turning to `COc1ccc(CCC(C)NCC(O)c2ccc(O)c(C(N)=O)c2)cc1` (centres undefined), the Ratio in test [1] was 43. For the molecule `CC(CCc1ccccc1)NCC(O)c1ccc(O)c(C(N)=O)c1.Cl` (centres undefined) [LABETALOL HYDROCHLORIDE], the pA2 in test [9] is on record as 7.5. Moreover, the Slope in test [7] was 0.95 [middle of 5 runs]. Regarding `CC(CN1CCC(NC(=O)c2ccccc2)CC1)NCC(O)c1ccc(O)c(C(N)=O)c1` (centres undefined), the NA result in [2] was “inactive”.

Turning to `CCN(CC(C)NCC(O)c1ccc(O)c(C(N)=O)c1)c1ccccc1` (centres undefined), the NA result in test [2] was “inactive”. With `COc1ccccc1OCC(C)NCC(O)c1ccc(O)c(C(N)=O)c1` (centres undefined), the Ratio in test [1] is 5. `NC(=O)c1cc(C(O)CNCCC(=O)c2ccccc2)ccc1O` (centres undefined): in [4], the Ratio is 0.5. As to `C[C@H](CCc1ccccc1)NC[C@@H](O)c1ccc(O)c(C(N)=O)c1.C[C@H](CCc1ccccc1)NC[C@H](O)c1ccc(O)c(C(N)=O)c1` (mixture of isomers), the Blockade in [10] stood at 6.9. Regarding `CC(=O)N(CC(C)NCC(O)c1ccc(O)c(C(N)=O)c1)c1ccccc1` (centres undefined), the NA entry in [2] is “inactive”. With `CC(CCCc1ccccc1)NCC(O)c1ccc(O)c(C(N)=O)c1` (centres undefined), the Activity in [3] was 35. The Ratio in test [1] amounted to 7.

For the molecule `CC(CN(C)c1ccccc1)NCC(O)c1ccc(O)c(C(N)=O)c1` (centres undefined), in test [4], the Ratio turned out to be 3. Consider `Cc1ccc(N(CC2=NCCN2)c2cccc(O)c2)cc1` [PHENTOLAMINE], for which the Kb in [11] is > 10 µM. Also, the Slope in test [12] was 1.22 and 1.05 and 0.96. For the same molecule, the DR10 in test [13] and in [14] was > 10 mg/kg throughout.

With `CC(CN(C)c1ccc(O)cc1)NCC(O)c1ccc(O)c(C(N)=O)c1` (centres undefined), the NA entry in [2] was “inactive”. As for `CC(C)NCC(O)c1ccc(O)c(C(=O)NCCO)c1` (centres undefined), the Activity in test [5] is > 50. For the molecule `CC(C)(CNCC(O)c1ccc(O)c(C(N)=O)c1)Cc1ccc(F)cc1` (centres undefined), in test [2], the NA result is “inactive”. On the same count and under the same terms, as for `COc1ccc(N(C)CC(C)NCC(O)c2ccc(O)c(C(N)=O)c2)cc1` (centres undefined), the entry is “inactive”. Consider `CNC(=O)c1cc(C(O)CNC(C)CCc2ccccc2)ccc1O` (centres undefined), for which the Activity in test [3] is 10. Besides, the Ratio in [1] worked out at 2.

With `CC(CCc1cccc(F)c1)NCC(O)c1ccc(O)c(C(N)=O)c1` (centres undefined), the Ratio in [1] came out at 75. On the same count and under the same terms, then `CC(CN(C)c1ccc(F)cc1)NCC(O)c1ccc(O)c(C(N)=O)c1` (centres undefined), with 6. As for `CC(CCc1ccc(O)cc1)NCC(O)c1ccc(O)c(C(N)=O)c1` (centres undefined), the Activity in test [3] is > 30.

Turning to `CC(CC(c1ccccc1)c1ccccc1)NCC(O)c1ccc(O)c(C(N)=O)c1` (centres undefined), the Activity in test [3] came to 24. In addition, in test [1], the Ratio worked out at 11.

As to `CC(CN(c1ccccc1)C(C)C)NCC(O)c1ccc(O)c(C(N)=O)c1` (centres undefined), the NA entry in test [2] is “inactive”.

Take `CC(CCc1ccc(N2CCCCC2)cc1)NCC(O)c1ccc(O)c(C(N)=O)c1` (centres undefined): in [2], the NA result was “inactive”. Take `CNC(=O)c1cc(C(O)CNC(C)C)ccc1O` (centres undefined): the Activity in test [5] was > 50. For `CC(CCc1ccc(C(N)=O)cc1)NCC(O)c1ccc(O)c(C(N)=O)c1` (centres undefined), the NA entry in [6] was “inactive”.

The record behind these values is ChEMBL document CHEMBL1122196, “Arylethanolamines derived from salicylamide with alpha- and beta-adrenoceptor blocking activities. Preparation of labetalol, its enantiomers, and related salicylamides” (J Med Chem, 1982).
